Assays:
[1] = system: SMMC-7721; assay: Induction of cell cycle arrest in human SMMC7721 cells assessed as accumulation at subG1 phase at 10 uM incubated for 24 hrs by propidium iodide staining based flow cytometry (reference value: 0.33%); type: functional
[2] = system: SMMC-7721; assay: Induction of cell cycle arrest in human SMMC7721 cells assessed as accumulation at S phase at 5 uM incubated for 24 hrs by propidium iodide staining based flow cytometry (reference value: 17.2%); type: functional
[3] = system: CNE-2; assay: Induction of cell cycle arrest in human CNE2 cells assessed as accumulation at subG1 phase at 10 uM incubated for 24 hrs by propidium iodide staining based flow cytometry (reference value: 0.55%); type: functional
[4] = system: CNE-2; assay: Induction of apoptosis in human CNE2 cells assessed as late apoptotic cells level at 30 uM incubated for 24 hrs by Annexin V-FITC/PI dual staining based flow cytometry (reference value: 1.37%); type: functional
Method in brief: (§1)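 CNE2 and SMMC-7721 cells were treated for 24 h at 0, 5, 10 or 30 µM, or at 0, 10, 20 or 50 µM depending on compound. Cells were stained with Annexin V-FITC/propidium iodide and quantified by flow cytometry. Apoptotic cells were counted as AV+/PI− (lower right) plus AV+/PI+ (upper right) quadrants.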

[5] = system: CNE-2; assay: Induction of cell cycle arrest in human CNE2 cells assessed as accumulation at G0-G1 phase at 30 uM incubated for 24 hrs by propidium iodide staining based flow cytometry (reference value: 69.3%); type: functional
[6] = system: SMMC-7721; assay: Induction of cell cycle arrest in human SMMC7721 cells assessed as accumulation at G0-G1 phase at 10 uM incubated for 24 hrs by propidium iodide staining based flow cytometry (reference value: 64.1%); type: functional
[7] = system: SMMC-7721; assay: Induction of cell cycle arrest in human SMMC7721 cells assessed as accumulation at S phase at 30 uM incubated for 24 hrs by propidium iodide staining based flow cytometry (reference value: 17.2%); type: functional
[8] = system: CNE-2; assay: Induction of cell cycle arrest in human CNE2 cells assessed as accumulation at G0-G1 phase at 10 uM incubated for 24 hrs by propidium iodide staining based flow cytometry (reference value: 69.3%); type: functional
[9] = system: SMMC-7721; assay: Induction of apoptosis in human SMMC7721 cells assessed as viable cells level at 5 uM incubated for 24 hrs by Annexin V-FITC/PI dual staining based flow cytometry (reference value: 95.3%); type: functional; method in brief: as §1
[10] = system: SMMC-7721; assay: Anticancer activity against human SMMC7721 cells assessed as reduction in cell viability incubated for 48 hrs MTT assay; type: functional, cell-based; details: SMMC-7721, 48 h
Method in brief: (§2)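 MTT assay on human hepatocarcinoma SMMC-7721, lung carcinoma A549 and nasopharyngeal carcinoma CNE2 cells, with matrine as comparator and cisplatin as positive control. IC50 is the concentration that lowers optical density of treated cells by 50% versus untreated cells, given as the mean ± SD of three experiments.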

[11] = system: SMMC-7721; assay: Induction of cell cycle arrest in human SMMC7721 cells assessed as accumulation at G2/M phase at 10 uM incubated for 24 hrs by propidium iodide staining based flow cytometry (reference value: 18.4%); type: functional
[12] = system: CNE-2; assay: Induction of cell cycle arrest in human CNE2 cells assessed as accumulation at S phase at 10 uM incubated for 24 hrs by propidium iodide staining based flow cytometry (reference value: 10.3%); type: functional
[13] = system: SMMC-7721; assay: Induction of apoptosis in human SMMC7721 cells assessed as late apoptotic cells level at 30 uM incubated for 24 hrs by Annexin V-FITC/PI dual staining based flow cytometry (reference value: 0.88%); type: functional; method in brief: as §1
[14] = system: SMMC-7721; assay: Induction of cell cycle arrest in human SMMC7721 cells assessed as accumulation at G2/M phase at 30 uM incubated for 24 hrs by propidium iodide staining based flow cytometry (reference value: 18.4%); type: functional
[15] = system: CNE-2; assay: Induction of cell cycle arrest in human CNE2 cells assessed as accumulation at G2/M phase at 10 uM incubated for 24 hrs by propidium iodide staining based flow cytometry (reference value: 19.8%); type: functional
[16] = system: CNE-2; assay: Induction of apoptosis in human CNE2 cells incubated for 24 hrs by Annexin V-FITC/PI dual staining based flow cytometry; type: functional, cell-based; method in brief: as §1
[17] = system: CNE-2; assay: Induction of apoptosis in human CNE2 cells assessed as viable cells level at 5 uM incubated for 24 hrs by Annexin V-FITC/PI dual staining based flow cytometry (reference value: 91.6%); type: functional; method in brief: as §1
[18] = system: CNE-2; assay: Induction of cell cycle arrest in human CNE2 cells assessed as accumulation at G2/M phase at 30 uM incubated for 24 hrs by propidium iodide staining based flow cytometry (reference value: 19.8%); type: functional
[19] = system: SMMC-7721; assay: Induction of cell cycle arrest in human SMMC7721 cells assessed as accumulation at G2/M phase at 5 uM incubated for 24 hrs by propidium iodide staining based flow cytometry (reference value: 18.4%); type: functional
[20] = system: CNE-2; assay: Anticancer activity against human CNE2 cells assessed as reduction in cell viability incubated for 48 hrs MTT assay; type: functional, cell-based; details: CNE-2, 48 h; method in brief: as §2
[21] = system: SMMC-7721; assay: Induction of apoptosis in human SMMC7721 cells assessed as early apoptotic cells level at 5 uM incubated for 24 hrs by Annexin V-FITC/PI dual staining based flow cytometry (reference value: 1.36%); type: functional; method in brief: as §1
[22] = system: SMMC-7721; assay: Induction of apoptosis in human SMMC7721 cells assessed as necrotic cells level at 30 uM incubated for 24 hrs by Annexin V-FITC/PI dual staining based flow cytometry (reference value: 2.47%); type: functional; method in brief: as §1
[23] = system: CNE-2; assay: Induction of apoptosis in human CNE2 cells assessed as late apoptotic cells level at 5 uM incubated for 24 hrs by Annexin V-FITC/PI dual staining based flow cytometry (reference value: 1.37%); type: functional; method in brief: as §1
[24] = system: CNE-2; assay: Induction of cell cycle arrest in human CNE2 cells assessed as accumulation at subG1 phase at 5 uM incubated for 24 hrs by propidium iodide staining based flow cytometry (reference value: 0.55%); type: functional
[25] = system: CNE-2; assay: Induction of apoptosis in human CNE2 cells assessed as necrotic cells level at 10 uM incubated for 24 hrs by Annexin V-FITC/PI dual staining based flow cytometry (reference value: 3.43%); type: functional; method in brief: as §1
[26] = system: SMMC-7721; assay: Induction of cell cycle arrest in human SMMC7721 cells assessed as accumulation at G2/M phase incubated for 24 hrs by propidium iodide staining based flow cytometry; type: functional
[27] = system: CNE-2; assay: Induction of apoptosis in human CNE2 cells assessed as viable cells level at 30 uM incubated for 24 hrs by Annexin V-FITC/PI dual staining based flow cytometry (reference value: 91.6%); type: functional; method in brief: as §1
[28] = system: SMMC-7721; assay: Induction of cell cycle arrest in human SMMC7721 cells assessed as accumulation at G0-G1 phase at 30 uM incubated for 24 hrs by propidium iodide staining based flow cytometry (reference value: 64.1%); type: functional
[29] = system: CNE-2; assay: Induction of apoptosis in human CNE2 cells assessed as necrotic cells level at 5 uM incubated for 24 hrs by Annexin V-FITC/PI dual staining based flow cytometry (reference value: 3.43%); type: functional; method in brief: as §1
[30] = system: CNE-2; assay: Induction of cell cycle arrest in human CNE2 cells assessed as accumulation at S phase at 30 uM incubated for 24 hrs by propidium iodide staining based flow cytometry (reference value: 10.3%); type: functional
[31] = system: SMMC-7721; assay: Induction of cell cycle arrest in human SMMC7721 cells assessed as accumulation at S phase at 10 uM incubated for 24 hrs by propidium iodide staining based flow cytometry (reference value: 17.2%); type: functional

COc1cc(Cn2cccc2/C=C2\CC[C@@H]3[C@H]4CCCN5CCC[C@@H](CN3C2=O)[C@@H]45)cc(OC)c1
Activity [1]: 6.61%
Activity [2]: 7.92%
Activity [3]: 4.35%
Activity [4]: 16%
Activity [5]: 9.89%
Activity [6]: 5.61%
Activity [7]: 9.28%
Activity [8]: 3.93%
Activity [9]: 78.1%
IC50 [10]: 4.65 µM
Activity [11]: 78.9%
Activity [12]: 2.43%
Activity [13]: 17%
Activity [14]: 79.1%
Activity [15]: 89.4%
Activity [16]: Dose-dependent effect
Activity [17]: 85.5%
Activity [18]: 81.1%
Activity [19]: 24.1%
IC50 [20]: 3.55 µM
Activity [21]: 13.8%
Activity [22]: 3.67%
Activity [23]: 3.17%
Activity [24]: 5.06%
Activity [25]: 5.22%
Activity [26]: Dose-dependent effect
Activity [27]: 43%
Activity [28]: 8.58%
Activity [29]: 2.58%
Activity [30]: 4.8%
Activity [31]: 8.92%
